Laboratory results reported in paper PMC11022290 (Clinical and Translational Science, 2024).
Read-outs that look alike come from different tables or passages of the source.

What was measured:
CYP2C:TG haplotype [1] = conditions: adults; cited from earlier work
CYP2C:TG haplotype [2] = conditions: cited from earlier work
CYP2C:TG haplotype [3] = format: in vivo, human (children aged 6–21 years)
Method in brief: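 Children, fasted ≥4 h, received one proton pump inhibitor dose per visit. 12–14 serum samples were taken to 10 h post-dose and assayed by LC/MS/MS or reverse-phase HPLC. Clearance was dose/AUCtotal (AUClast + Cn/kel), weight-normalized. Genotyping was by TaqMan real-time PCR or NGS panel. Regression on CYP2C19*1 and *17 counts was compared with regression adding CYP2C:TG count. Outcomes were log-transformed as needed, with bootstrap 95% CI.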

impact of the CYP2C:TG haplotype on the PK (CYP2C:TG haplotype [3]; PO)	Compound	impact of CYP2C:TG alleles on CYP2C19 PK or metabolic phenotype (CYP2C:TG haplotype [1])	CYP2C19 activity associated with CYP2C:TG haplotype, from serum concentrations (CYP2C:TG haplotype [2])	other results
	CN(C)CCCC1(c2ccc(F)cc2)OCc2cc(C#N)ccc21 (stereo not drawn) [citalopram]	No appreciable impact		
	CN(C)CCC[C@@]1(c2ccc(F)cc2)OCc2cc(C#N)ccc21 [escitalopram]		increased CYP2C19 activity	metabolism associated with CYP2C:TG haplotype (CYP2C:TG haplotype [2]; activity similar to CYP2C19*17/*17 diplotype): ultrarapid metabolism
negligible	Cc1c(OCC(F)(F)F)ccnc1C[S+]([O-])c1nc2ccccc2[nH]1 (stereo not drawn) [lansoprazole]			Scaled coefficient (95% CI) for CYP2C:TG allele count (CYP2C:TG haplotype [3]; outcome Cmax (adj) scaled to SD 1, oral): 0.24–0.35
negligible	COc1ccnc(C[S+]([O-])c2nc3ccc(OC(F)F)cc3[nH]2)c1OC (stereo not drawn) [pantoprazole]			impact of the CYP2C:TG haplotype on the PK (CYP2C:TG haplotype [3]; IV): negligible; Scaled coefficient (95% CI) for CYP2C:TG allele count (CYP2C:TG haplotype [3]; outcome Clearance (adj) scaled to SD 1, IV): 0.24–0.35; Scaled coefficient (95% CI) for CYP2C:TG allele count (CYP2C:TG haplotype [3]; outcome Clearance scaled to SD 1, IV): 0.24–0.35; Scaled coefficient (95% CI) for CYP2C:TG allele count (CYP2C:TG haplotype [3]; outcome Cmax scaled to SD 1, oral): 0.24–0.35
	CN[C@H]1CC[C@@H](c2ccc(Cl)c(Cl)c2)c2ccccc21 [sertraline]	No appreciable impact	increased CYP2C19 activity	
